Experimental findings from PubChem BioAssay AID624038 (The Scripps Research Institute Molecular Screening Center, 2012) are described below.

Structures are written as SMILES. The whole screen tested about 360,000 compounds, of which about 1,100 (0.31%) were called active. The sample as a whole holds a higher share of actives than the screen did. Values without a mark were called inactive.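 How the source made its calls: active means activation above the run cutoff, the mean activation of all test compounds plus 3 SD (cut at about 18% in these data); inactive means the rest.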

Sequence of Muscarinic acetylcholine receptor M5 (Homo sapiens) (P08912 whole entry, looked up): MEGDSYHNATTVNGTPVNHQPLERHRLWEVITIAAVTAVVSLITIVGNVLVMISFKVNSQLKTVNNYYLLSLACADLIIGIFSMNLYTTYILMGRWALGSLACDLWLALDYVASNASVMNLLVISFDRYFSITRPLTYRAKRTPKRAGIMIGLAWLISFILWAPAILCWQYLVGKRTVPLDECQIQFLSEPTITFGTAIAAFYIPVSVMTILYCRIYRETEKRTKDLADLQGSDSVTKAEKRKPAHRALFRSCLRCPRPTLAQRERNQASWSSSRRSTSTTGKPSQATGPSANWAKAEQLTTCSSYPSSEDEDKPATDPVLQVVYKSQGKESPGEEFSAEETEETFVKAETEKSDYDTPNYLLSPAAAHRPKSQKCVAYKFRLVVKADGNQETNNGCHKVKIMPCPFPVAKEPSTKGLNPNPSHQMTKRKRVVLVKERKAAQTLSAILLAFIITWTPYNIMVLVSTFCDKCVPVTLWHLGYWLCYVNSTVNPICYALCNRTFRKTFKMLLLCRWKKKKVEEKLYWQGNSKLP

The assay deals with Muscarinic acetylcholine receptor M5 (Homo sapiens) (UniProt P08912). Put plainly: CHRM5 PAMs potentiating acetylcholine calcium signal – CHO-K1 cells, Fluo-8 calcium fluorescence, primary screen (AID 624038). To be noted: CHO-K1 hM5, Fluo-8 calcium, ACh EC20 PAM; at 3 µM; hits give high values; 0% = ACh EC20, 100% = ACh EC100. An outline of the steps:
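System – CHO-K1 hM5 cells · Compound – 3 µM, single dose · Incubation – compound preincubation 140 s before EC20 acetylcholine addition · Technique – Fluo-8 calcium fluorescence · Measure – Max/basal fluorescence ratio as % of EC20–EC100 ACh window · Benchmarks – low control EC20 acetylcholine (0%), high control EC100 acetylcholine (100%) · Replication – singlicate, one well per test compound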
`CCNc1nc(NCC)nc(N(C)n2cnnc2)n1`: the activation is 1.44%.
Under `CCOC(=O)/C(=N\Nc1ccccc1Cl)N(C)C1CCS(=O)(=O)C1` (configuration not stated) stands -8.17%.
For `CCOc1ccc(NC(=O)CCC(=O)NNC(=O)NC2CCCCC2)cc1`, the activation is 21.3% (active).
As for `CCNC(=S)NNC(=O)C1CCN(Cc2ccccc2)CC1`, the activation is 22.7% (active).
Under `CCN(CC)Cc1csc2ccc(Br)cc12` stands -8.32%.
`Cc1cc(C)cc(C(=O)N2CCN=C2SCc2ccc([N+](=O)[O-])cc2)c1`: the activation was -5.65%.
Under `COc1cccc(N(CC(=O)NC2CCCCCC2)S(=O)(=O)c2ccccc2)c1` stands -3.45%.
Under `Cc1ccc(C(C)(C)C)c(OCCCCN2CCCC2)c1` stands -4.25%; under `O=C(Cn1[nH]c(=O)c2ccccc2c1=O)Nc1cccc(-c2nnc3n2CCCCC3)c1`, 22.3% (active); under `C=CC[C@@H](CC(=O)N[C@@H](CO)Cc1ccccc1)C(=O)N[C@H](COC(=O)[C@H](CC=C)CC(=O)OC(C)(C)C)Cc1ccccc1`, 12.5%.
Take `CCOC(=O)CC1(NC(=O)c2cc(COc3cncc(Cl)c3)on2)CCCCC1`: the activation was -12.1%.
Under `CCC(=O)c1ccc(OCC(O)CN2CCN(c3cccc(C(F)(F)F)c3)CC2)cc1` (configuration not stated) stands -10.8%; under `COC(=O)CNC(=O)c1ccccc1F`, 22.4% (active).
The result for `O=C(NCc1ccco1)c1cccc(-c2ccc3nncn3c2)c1` reads -4.68%; that for `CCCCOP(=O)(c1ccc(N(C)C)cc1)C(O)c1cc(OC)ccc1OC` (configuration not stated), 4.18%.
Turning to `Cc1ccc(C)c(-n2c(SCC(=O)O)nc3sc4c(c3c2=O)CCCC4)c1`, the activation is 20.4% (active).
Under `CC(=O)Nc1ccc(S(=O)(=O)NCCc2ccccc2)cc1` stands -2.74%.
Under `COc1ccc(NC(=O)C(C)SCc2ccccc2)cc1` (configuration not stated) stands 3.94%; under `O=C(NNC(=O)C1CCN(c2ncccn2)CC1)c1ccccc1`, 26.2% (active); under `OC[C@H]1O[C@@H](c2nc(-c3nc(-c4ccc(F)cc4)no3)cs2)[C@H](O)[C@@H](O)[C@H]1O`, -2.26%.
As for `O=C(Cc1ccccc1Cl)N1CCN(c2ccccn2)CC1`, the activation is -0.15%.
With `CCOC(=O)C1=C(C)OC(N)=C(C#N)C1c1cncc(-c2ccc(F)cc2)c1` (configuration not stated), the activation was -7.72%.
The result for `O=C(NCc1nnc(SCC(=O)N2CCCc3ccccc32)o1)c1ccccc1F` reads 22.5% (active).
Consider `Brc1cccc(-c2nnc3n2CCC3)c1`, for which the activation was -2.96%.
Under `COc1ccc(Br)cc1CN1CCN(C(=O)c2cccc(OC)c2OC)CC1` stands 2.23%.
Under `COc1ccccc1C(=O)Nc1ccc(OCC(=O)N2CCCCC2)cc1` stands 1%; under `O=C(OC12CC3CC(CC(C3)C1)C2)c1ccc(NCc2cc(O)ccc2O)cc1`, 21.9% (active).
For `CCSc1nc2sc3c(c2c(=O)n1-c1ccc(C)cc1)CCN(C)C3`, the activation was -1.06%.
With `Cc1ccc(S(=O)(=O)N(C)C)cc1NC(=O)CN1c2cccc3cccc(c23)S1(=O)=O`, the activation is -2.16%.
Under `CCOc1ccc(C(=O)CCC(=O)Nc2ccncc2)cc1` stands -11.9%; under `CC(=O)Nc1ccc(N2C(=O)CCC2=O)cc1C`, 30.9% (active).
`Cc1c(Cl)cccc1NC(=O)CC1SC(=NCC2CCCO2)NC1=O` (configuration not stated): the activation is -3.09%.
On to `CCOC(=O)C(C)N(c1ccccc1Cl)S(C)(=O)=O` (configuration not stated), for which the activation was 4.74%.
As to `COCCCNC(=O)C1CC(=O)N(c2ccc(C)cc2)C1` (configuration not stated), the activation was -2.16%.
Under `Cc1ccc(C(=O)NC2CCN(C(=O)Nc3ccccc3Cl)CC2)cc1` stands -7.16%; under `CCC(C(=O)NCc1ccc(OC)cc1)n1nc(C)n2c(cc3occc32)c1=O` (configuration not stated), 18.4% (active); under `Cc1cc(C)c(OCCN2CC(C)OC(C)C2)c(Br)c1` (configuration not stated), 23.1% (active).
In the case of `CCC(C)(C)n1nnnc1C(c1ccc(OC)c(OC)c1)N1CCN(C(=O)c2ccco2)CC1` (configuration not stated), the activation is 4.04%.
Under `COC(=O)c1sc(SC)c(S(=O)(=O)C(C)C)c1N/N=C(\C#N)S(=O)(=O)c1ccccn1` stands 3.1%.
Under `O=C(CN1C(=O)NC(Cc2ccccc2)(Cc2ccccc2)C1=O)NCC1CCCCC1` stands -4.45%; under `CCOc1ccc(CCNC(=O)C(CC)n2nc(C)n3c(cc4sccc43)c2=O)cc1OCC` (configuration not stated), -4.37%; under `CCCCCCCCCCCCN1C(=O)CSC1c1cccnc1` (configuration not stated), 22.7% (active).
As for `O=C(NNS(=O)(=O)c1c(F)cc(F)c(Cl)c1F)C12CC3CC(CC(C3)C1)C2`, the activation is -0.38%.
The result for `Cc1ccc(S(=O)(=O)N(C)C)cc1NC(=O)COC(=O)/C=C/c1cccs1` reads 1.46%.
Turning to `Cc1nc2sc(C(c3ccco3)N3CCC4(CC3)OCCO4)c(O)n2n1` (configuration not stated), the activation is 5.68%.
Under `Cc1ccc(C(c2sc3nc(C)nn3c2O)N2CCN(c3ccc(F)cc3)CC2)cc1` (configuration not stated) stands 42.2% (active); under `Cc1ccc2nc3c(cc(C(=O)NCCc4ccccc4)c(=N)n3CC3CCCO3)c(=O)n2c1` (configuration not stated), 2.81%; under `COc1ccccc1-c1n[nH]nc1C1=CC(=O)CC(C)(C)C1`, -0.48%.
In the case of `CN(C)/C(=N\OC(=O)c1ccccc1)c1nonc1N`, the activation is -4.7%.
The result for `CN(C)c1ccc(NC(=S)N(CCc2ccccc2)C2CC(=O)N(c3c(Cl)cccc3Cl)C2=O)cc1` (configuration not stated) reads 8.56%; that for `O=S(=O)(NCCc1ccccc1)c1ccccc1`, 20.4% (active); that for `O=c1c2cc(-c3ccccc3)sc2nc2n1N=C(c1cccs1)CS2`, 9.65%.
As for `Cc1ccc(S(=O)(=O)N(C)C)cc1NC(=O)/C=C/c1cccs1`, the activation is -1.18%.
Regarding `CCOc1ccc(N(C)S(=O)(=O)c2cnc[nH]2)cc1`, the activation is 11.8%.
As for `Cc1noc(/C=C/c2ccco2)c1S(=O)(=O)N1CCC(C(=O)N2CCc3ccccc32)CC1`, the activation is -9.2%.
In the case of `CCn1ccnc1CN(C)C(=O)c1ccc2nc(Cc3ccc(OC)cc3)oc2c1`, the activation was -3.69%.
Under `Cc1cc(C)nc(SCc2nnc(SCC(=O)Nc3ncc(C)s3)n2Cc2ccco2)n1` stands -4.62%.
For the compound `CN(C)c1ccc(/C=N/NC(=O)C(O)c2ccc(Br)cc2)cc1` (configuration not stated), the activation is 20.2% (active).
Under `CCC(NC(=O)c1ccccc1NC(=O)c1ccccc1)C(=O)NNC(=O)CSc1nc2ccccc2o1` (configuration not stated) stands -8.71%.
With `Cc1cccc(N(C(=O)Cc2cccs2)C(C(=O)NC2CCCC2)c2ccsc2)c1` (configuration not stated), the activation is -1.6%.
For `COc1cc(C2C3=C(CCCC3=O)OC3=C2C(=O)CCC3)ccc1OCC(=O)Nc1ccccc1`, the activation is -5.18%.
The result for `CC1CN(CCOc2ccccc2[N+](=O)[O-])CC(C)O1` (configuration not stated) reads 8.76%; that for `CCC(C(=O)N1CCN(S(=O)(=O)c2sc(C(=O)O)c(C)c2C(=O)O)CC1)c1ccccc1` (configuration not stated), 5.73%; that for `CCOc1ccc(C(=O)NC2CCN(S(=O)(=O)CC)CC2)cc1`, 11.7%.
For `CCN(CC)C(=O)CN(c1cccc(OC)c1)S(=O)(=O)c1ccc(C)cc1`, the activation is 24% (active).
Under `NC(=O)C1=C[C@@H](c2ccc3c(c2)OCO3)C[C@@H](OCCCCO)O1` stands -3.38%.
As for `CC(NCc1cccs1)C(=O)Nc1cc(Cl)cc(Cl)c1` (configuration not stated), the activation was -6.98%.
As to `C=CCN1C(=O)C(O)(CC(=O)c2ccc(Cl)cc2)c2ccccc21` (configuration not stated), the activation was 12.2%.
The result for `CCOc1ccc(N2C(=O)CC(N(CCc3ccc(OC)c(OC)c3)C(=S)Nc3ccccc3)C2=O)cc1` (configuration not stated) reads 21.9% (active); that for `O=S(=O)(NCCc1ccncc1)c1ccccc1`, 8.02%.
Regarding `COc1ccc(NC(=O)CSc2nnc(-c3ccccc3F)n2C2CC2)cc1S(N)(=O)=O`, the activation was 4.72%.
Under `COc1ccc2c(c1OC)C(=O)OC2Nc1nc(-c2ccccc2)cs1` (configuration not stated) stands 4.62%; under `CCCC(C)n1[nH]c(=O)c2c(C)cc(C)nc21` (configuration not stated), 4.59%; under `CC(C)C(=O)Nc1ccc2c(c1)oc1ccccc12`, -7.04%.
Turning to `COc1cccc(OC)c1C(=O)Nc1ccc(N2CCCCC2)cc1`, the activation is 20.9% (active).
Turning to `S=C(Nc1ccc(Br)cc1Cl)N1CCC2(CC1)OCCO2`, the activation was -0.18%.
For `CN(Cc1ccccc1)C(=O)C(=O)c1cn(CC(=O)N2CCCC2)c2ccccc12`, the activation was -2.13%.
As to `Cn1ncc2c(Nc3cccc4ccccc34)ncnc21`, the activation was 43.5% (active).
As for `Cn1nccc1NC(=O)CC(CC(=O)O)c1ccccc1` (configuration not stated), the activation was -3.88%.
The result for `O=C(NNc1nc(N2CCCC2)nc(N2CCCC2)n1)c1ccccc1` reads 6.43%.
As to `Cc1cc(N2CCCC2)ccc1NC(=O)COc1ccc(Cl)cc1`, the activation is -6.11%.
Consider `Cc1ccc2[nH]c(=O)c(CN(C)S(=O)(=O)c3cccc4nonc34)cc2c1`, for which the activation was 4.24%.
Under `CC(C)CN(C(=O)CSc1nncn1C)C1CCS(=O)(=O)C1` (configuration not stated) stands 11.7%.
Under `Cc1nc(Nc2ccccc2C)c2cnn(C)c2n1` stands -2.69%; under `CC(C)(C)OC(=O)C[C@@H]1C/C=C\C[C@@H](CC(=O)N[C@H](CO)Cc2ccccc2)C(=O)NCCOC1=O`, -2.01%; under `Cc1ccc(S(=O)(=O)N(Cc2ccccc2)c2ccccn2)cc1[N+](=O)[O-]`, -10.1%.
On to `COc1cc(C(=O)OCC(=O)NC(C)CCc2ccccc2)cc(OC)c1OC` (configuration not stated), for which the activation is -10.1%.
The result for `Cc1cccc(-n2nc3c(c2NC(=O)c2cc4ccccc4o2)CS(=O)(=O)C3)c1` reads 0.74%; that for `CSc1ccc(C(=O)C2CCCN(C(=O)c3ccc(C)nc3)C2)cc1` (configuration not stated), -1.27%; that for `CCc1c(C)sc(NC(=O)c2cccs2)c1C(N)=O`, -8.58%.
On to `C[C@H](NC(=O)c1[nH]cnc1C(=O)Nc1nccs1)c1ccccc1`, for which the activation is 6.95%.
On to `Oc1c(C(c2ccco2)N2CCC3(CC2)OCCO3)sc2ncnn12` (configuration not stated), for which the activation is -1.05%.
